Compounds with a hit are over-represented: about 2.9% of the library has one in this group of screens.
CHO parental Ca: counter-screen for OX1R antagonists: effect in parental CHO cells. parental CHO-K1, ATP-induced calcium, Fluo-8 fluorescence. inhibition, % at 5.6 µM. 0.63% of 330,000 active;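 active = inhibition above that plate's mean sample inhibition plus 3 SD, cut at about 26% in these data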;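 note: 0% = ATP-challenged DMSO wells and 100% = DMSO wells without ATP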
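Test system: parental CHO cells; detection: calcium-sensitive Fluo-8 fluorescence; evaluation: percent inhibition of calcium signal; also added: ATP as calcium-mobilizing challenge; repeats: one well per compound; control set: ATP-challenged DMSO wells low, unchallenged DMSO wells high; compound: single nominal dose of 5.6 µM per compound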
M1 PAM parental: counter-screen for M1 PAMs: effect in parental CHO-K1 cells; ATP EC20, Fluo-8 calcium fluorescence; 0% at ATP EC20, 100% at ATP max; activation, % at 3 µM; 0.02% of 360,000 active;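 active = activation above the run cutoff, the mean activation of all test compounds plus 3 SD, cut at about 40% in these data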;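 note: peak over basal fluorescence ratio in a 140 s read after ATP addition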
OX1R antag-1: human HCRTR1 antagonism; 0.43% of 330,000 active; inhibition, % at 5 µM; O43613; CHO/OX1R cells, Fluo-8 calcium fluorescence, orexin A;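 active = inhibition above its plate's threshold, mean inhibition of all tested compounds on the plate plus 3 SD, cut at about 37% in these data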;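 note: 0% = orexin A challenge wells and 100% = SB-334867-A antagonist wells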
Target sequence (O43613 whole entry, looked up): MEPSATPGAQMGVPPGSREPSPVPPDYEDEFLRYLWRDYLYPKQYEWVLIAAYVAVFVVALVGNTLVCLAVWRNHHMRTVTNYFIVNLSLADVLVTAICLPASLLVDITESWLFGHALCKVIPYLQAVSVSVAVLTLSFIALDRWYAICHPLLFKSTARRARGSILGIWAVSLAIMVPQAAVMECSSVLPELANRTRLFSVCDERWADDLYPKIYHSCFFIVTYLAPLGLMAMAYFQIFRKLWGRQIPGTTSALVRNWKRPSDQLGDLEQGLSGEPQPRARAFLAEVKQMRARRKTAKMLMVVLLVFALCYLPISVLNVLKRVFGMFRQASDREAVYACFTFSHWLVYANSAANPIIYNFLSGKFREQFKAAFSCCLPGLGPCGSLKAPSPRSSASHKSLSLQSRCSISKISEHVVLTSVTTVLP
CHO-K1 Ca ag: nonselective activator or artifact in parental CHO-K1 cells | Fluo-8 calcium fluorescence; scaled to maximal ATP response, vehicle zero | activation, % at 3 µM | 0.48% of 360,000 active | AID 602248; in the data active = activation above about 15%;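 note: untransfected CHO-K1 host cells lacking M1 receptor as counterscreen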
OX1R antag-2: antagonists of human orexin 1 receptor (OX1R). O43613. OX1R-expressing cells, FRET antagonist read-out. inhibition, % at 6.6 µM. 1.8% of 330,000 active; in the data active = inhibition mostly above about 38%, no sharp cut-off; inactive = mostly below about 40%;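 note: 0% = agonist challenge alone and 100% = reference antagonist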
CHO-K1 Ca antag: M1 antagonist counterscreen hit in parental CHO-K1 cells; ATP-induced calcium, Fluo-8 fluorescence; inhibition, % at 3 µM; 0.6% of 360,000 active;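 active = inhibition above a per-plate cutoff, the plate's mean sample inhibition plus 3 SD, cut at about 24% in these data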;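 note: 0% = DMSO plus EC80 ATP and 100% = DMSO alone without ATP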
* marks the source's active call; other numbers are inactive results; nt = no result given.

SMILES | CHO parental Ca | M1 PAM parental | OX1R antag-1 | CHO-K1 Ca ag | OX1R antag-2 | CHO-K1 Ca antag
COc1ccc(NC(=S)N(CCc2ccncc2)C(C)C)cc1Cl | nt | -4 | nt | 2 | nt | -5
CN(C)c1ccc(C2CNC(c3ccc(Cl)c([N+](=O)[O-])c3)c3[nH]c4ccccc4c32)cc1 (stereo not drawn) | -13 | 7 | -16 | 1 | 31 | -9
CN(C(=O)COC(=O)CSc1ccc([N+](=O)[O-])cc1)C1CCS(=O)(=O)C1 (stereo not drawn) | -2 | 10 | 0 | 1 | 44 | -9
CC1CCCCN1S(=O)(=O)c1cccc2nonc12 (stereo not drawn) | nt | 8 | nt | 0 | nt | -5
Cc1ccccc1SCC(=O)OCC(=O)Nc1sccc1C(N)=O | 23 | 6 | 24 | 16* | 29 | 28*
O=C(c1ccc(Cl)c(S(=O)(=O)N2CCc3ccccc32)c1)N1CCN(c2ccccc2O)CC1 | -7 | -2 | -2 | 4 | 11 | -4
Cc1cccc(OC(C)C(=O)OCC(=O)Nc2sccc2C(N)=O)c1 (stereo not drawn) | 17 | -10 | 39 | 16* | 13 | 12
CC(NC(=O)c1cc(COc2ccc3ncccc3c2)on1)c1ccc(F)cc1 (stereo not drawn) | 51* | -24 | 43* | 13 | 56 | 22
Cc1cc(N2C(=O)C3C4C=CC(C4)C3C2=O)ccc1NC(=O)c1cccs1 (stereo not drawn) | -6 | -13 | -18 | -1 | 16 | 47*
CCN(CC)CCn1c2ccccc2c2nc3ccccc3nc21 | -11 | 7 | -2 | 2 | 67* | -6
O=S(=O)(c1ccccc1)C1CON(Cc2ccccc2)C1c1ccccc1 (stereo not drawn) | -9 | -17 | -13 | 3 | 50 | 36*
COc1cc(/C=C/c2nnc3c4ccccc4ncn23)cc(OC)c1OC | -3 | 9 | -3 | 4 | 65* | 2
O=C(CSc1nc2ccccc2c(=O)n1-c1ccc(F)cc1F)NC1CCS(=O)(=O)C1 (stereo not drawn) | nt | 0 | nt | 0 | nt | 4
O=S(=O)(c1ccc(Br)cc1F)N1CCCCC1CCO (stereo not drawn) | nt | 16 | nt | 0 | nt | -3
Cc1ccc2nc3nc(NCC4CCCO4)c(C(=O)NC4CCCC4)cc3c(=O)n2c1 (stereo not drawn) | -17 | 23 | -19 | 0 | 43 | -5
CN1CCN(C(=O)c2cccc(-c3ccc4nccn4c3)c2)CC1 | nt | 6 | nt | 0 | nt | -4
CC1=CC(C)(C)Nc2ccc(OC(=O)c3ccco3)cc21 | -11 | 14 | 2 | 2 | 51* | -6
C=CCOn1c(=O)c(-c2ccc(OC)c(OC)c2)[n+]([O-])c2ccccc21 | -7 | 2 | -33 | 1 | 61* | 8
Cc1ccc(C(=O)NC2CC2)cc1S(=O)(=O)N1CCOCC1 | -2 | -8 | -5 | 0 | 4 | 0
CC(C)c1cccc(-c2csc(C(C)(O)c3ccc(F)c(F)c3)n2)c1 (stereo not drawn) | nt | -13 | nt | 0 | nt | 5
COCc1ccc(C(=O)N2CCCC(N3CCN(c4cccc(Cl)c4)CC3)C2)s1 (stereo not drawn) | nt | 9 | nt | 2 | nt | -16
Cc1cccc(C(=O)OCC(=O)NCCNC(=O)COC(=O)c2cccc(C)c2C)c1C | -13 | 13 | -24 | 0 | 49 | -1
CCC(=O)c1ccc(OCC(O)CNCCc2ccc(Cl)cc2)cc1 (stereo not drawn) | 3 | 13 | -23 | 15* | -3 | -5
O=C(O)CCn1c(SCc2cccc3ccccc23)nc2ccccc21 | -8 | 13 | -26 | 1 | 68* | -4
COc1ccc(/C=C/c2cc(O)cc(OC3OC(CO)C(O)C(O)C3O)c2)cc1 (stereo not drawn) | nt | -1 | nt | 0 | nt | 7
CC(C)OC(=O)NCCOC(=O)Nc1cccc(Cl)c1 | 37* | 2 | 48* | 10 | 59 | 29*
O=C(CSc1nnc(COc2ccc(Cl)cc2)o1)N1CCCCC1 | -26 | -10 | -31 | 2 | 10 | 6
COc1ccc(CCNC(=O)CCNS(=O)(=O)c2cccc3nsnc23)cc1OC | -18 | 10 | -16 | 0 | 61* | -1
Cn1c(SCc2ccc([N+](=O)[O-])cc2)nnc1-c1ccncc1 | -14 | -7 | -7 | 2 | 25 | -10
